Measurements: ChEMBL document CHEMBL1130205, “Potent noncovalent thrombin inhibitors that utilize the unique amino acid D-dicyclohexylalanine in the P3 position. Implications on oral bioavailability and antithrombotic efficacy” (J Med Chem, 1997)

What was measured:
Rattus norvegicus [1] = organism: Rattus norvegicus; test: (§1) Number of occlusions was reported; type: functional
Summary of the method: (§2)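 Rat carotid artery FeCl3-induced thrombosis: inhibitor infused iv at 6 µg/kg/min for 120 min before FeCl3 insult (vehicle saline or 30% propylene glycol/saline); occlusions counted; plasma drug level at end of experiment. 2X APTT = plasma concentration (µM) doubling activated partial thromboplastin time, determined in rat plasma.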

[2] = The plasma clearance in rat.; type: ADME, organism-based; details: read-out: CI
Summary of the method: (§3)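 Cannulated rats (carotid artery; jugular vein for iv group) dosed 2 mg/kg iv (saline or 30% propylene glycol/saline) or 10 mg/kg po (0.1% methocel suspension). Blood sampled 1-360 min (iv) or 15-360 min (po), centrifuged, plasma extracted with acetonitrile and quantified by thrombin enzyme activity assay.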

Plasma kallikrein = Plasma kallikrein (Homo sapiens, UniProt P03952); test: Inhibitory activity against human serine protease (plasma Kallikrein) (89000*)
Sequence of Plasma kallikrein (P03952 20-390 limits assumed): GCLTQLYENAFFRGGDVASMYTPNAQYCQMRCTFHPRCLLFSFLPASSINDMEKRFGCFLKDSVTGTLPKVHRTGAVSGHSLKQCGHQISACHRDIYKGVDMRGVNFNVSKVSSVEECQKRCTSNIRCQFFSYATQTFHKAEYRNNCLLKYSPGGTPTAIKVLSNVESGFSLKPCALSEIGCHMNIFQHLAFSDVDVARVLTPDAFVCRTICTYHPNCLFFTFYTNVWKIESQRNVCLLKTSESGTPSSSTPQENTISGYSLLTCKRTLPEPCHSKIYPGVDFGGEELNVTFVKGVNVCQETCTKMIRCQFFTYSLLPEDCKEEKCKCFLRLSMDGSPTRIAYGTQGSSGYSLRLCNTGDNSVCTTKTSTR
Sequence of Plasma kallikrein (P03952 391-638 limits assumed): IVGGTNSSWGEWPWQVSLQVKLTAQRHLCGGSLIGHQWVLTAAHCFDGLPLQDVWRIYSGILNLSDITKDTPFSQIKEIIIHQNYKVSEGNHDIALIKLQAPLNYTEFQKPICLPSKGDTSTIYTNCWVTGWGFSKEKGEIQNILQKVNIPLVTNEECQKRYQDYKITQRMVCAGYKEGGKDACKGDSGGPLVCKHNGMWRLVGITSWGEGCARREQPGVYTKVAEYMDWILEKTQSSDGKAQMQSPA

[3] = The fraction of free compound available in plasma of rat; type: ADME, cell-free; details: read-out: Funbound_plasma
[4] = Bioavailability in rat; type: ADME, organism-based; details: in vivo; summary of the method: as §3
[5] = The half life period in rat.; type: ADME, organism-based; details: in vivo; summary of the method: as §3
[6] = The fraction of free compound available in plasma of human; type: ADME, cell-free; details: read-out: Funbound_plasma
Rattus norvegicus [7] = test: AUC (Area under curve) was determined after peroral administration at a dose 10 mg/kg in rat.; type: ADME, organism-based, Plasma; parameters: dose 10 mg/kg, route oral; details: in vivo, po
Serine protease 1 [8] = biological target: T1, Serine protease 1 (Homo sapiens, UniProt P07477); test: Inhibitory activity against human serine protease (Trypsin)(2143*)
T1 sequence (P07477 whole entry): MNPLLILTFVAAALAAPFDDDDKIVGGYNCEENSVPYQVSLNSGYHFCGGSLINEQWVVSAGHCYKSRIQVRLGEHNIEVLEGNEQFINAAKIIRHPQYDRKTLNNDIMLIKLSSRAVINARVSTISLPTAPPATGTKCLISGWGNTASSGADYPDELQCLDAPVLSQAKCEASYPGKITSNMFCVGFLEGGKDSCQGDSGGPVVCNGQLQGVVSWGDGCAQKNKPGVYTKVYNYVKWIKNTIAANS

Coagulation factor X = Coagulation factor X (Homo sapiens, UniProt P00742); test: Inhibitory activity against human serine protease Coagulation factor X (1.7*10e6*)
Sequence of Coagulation factor X (P00742 41-179 limits assumed): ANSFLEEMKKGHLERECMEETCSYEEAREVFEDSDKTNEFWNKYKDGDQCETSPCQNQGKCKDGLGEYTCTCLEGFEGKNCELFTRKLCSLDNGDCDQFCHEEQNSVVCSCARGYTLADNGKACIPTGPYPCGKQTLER
Sequence of Coagulation factor X (P00742 235-488 limits assumed): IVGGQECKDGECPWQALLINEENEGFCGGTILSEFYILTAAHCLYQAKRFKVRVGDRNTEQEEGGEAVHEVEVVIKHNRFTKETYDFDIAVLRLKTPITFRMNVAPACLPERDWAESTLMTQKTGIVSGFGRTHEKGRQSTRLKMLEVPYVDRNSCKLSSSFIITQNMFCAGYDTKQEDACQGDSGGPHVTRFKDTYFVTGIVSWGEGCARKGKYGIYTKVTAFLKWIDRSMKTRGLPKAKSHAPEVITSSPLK

[9] = biological target: Tissue-type plasminogen activator (Homo sapiens, UniProt P00750); test: Inhibitory activity against human serine protease (TPA) (2.5*10e6*)
Sequence of Tissue-type plasminogen activator (P00750 whole entry): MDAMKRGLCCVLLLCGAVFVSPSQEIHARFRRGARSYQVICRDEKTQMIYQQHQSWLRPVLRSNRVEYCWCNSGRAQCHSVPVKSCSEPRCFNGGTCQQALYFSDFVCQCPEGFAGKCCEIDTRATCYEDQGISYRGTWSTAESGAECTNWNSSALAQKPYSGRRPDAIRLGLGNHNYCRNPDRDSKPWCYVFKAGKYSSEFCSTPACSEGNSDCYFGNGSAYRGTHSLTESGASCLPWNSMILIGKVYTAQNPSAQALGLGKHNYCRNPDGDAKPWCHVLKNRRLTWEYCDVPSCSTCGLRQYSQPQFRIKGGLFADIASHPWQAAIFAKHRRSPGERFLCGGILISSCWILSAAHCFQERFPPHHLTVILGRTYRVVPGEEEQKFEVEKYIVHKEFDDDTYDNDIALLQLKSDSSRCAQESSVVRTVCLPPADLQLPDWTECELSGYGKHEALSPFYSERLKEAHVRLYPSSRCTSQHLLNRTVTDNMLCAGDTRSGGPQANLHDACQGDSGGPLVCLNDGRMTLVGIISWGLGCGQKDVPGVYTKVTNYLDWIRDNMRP

Prothrombin = Prothrombin (Homo sapiens, UniProt P00734); test: Inhibitory activity against human thrombin
[10] = (§4) log P values were determined by the standard partition method using octanol/pH 7.4 phosphate buffer; type: physicochemical
Summary of the method: (§5)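 Octanol/pH 7.4 phosphate buffer standard partition method.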

Rattus norvegicus [11] = test: AUC (Area under curve) was determined after intravenous administration at a dose 2 mg/kg in rat.; type: ADME, organism-based, Plasma; parameters: dose 2 mg/kg, route intravenous; details: in vivo
Plasminogen = Plasminogen (Homo sapiens, UniProt P00747); test: Inhibitory activity against human serine protease (plasmin) (3.0*10e6)
Sequence of Plasminogen (P00747 97-580 limits assumed): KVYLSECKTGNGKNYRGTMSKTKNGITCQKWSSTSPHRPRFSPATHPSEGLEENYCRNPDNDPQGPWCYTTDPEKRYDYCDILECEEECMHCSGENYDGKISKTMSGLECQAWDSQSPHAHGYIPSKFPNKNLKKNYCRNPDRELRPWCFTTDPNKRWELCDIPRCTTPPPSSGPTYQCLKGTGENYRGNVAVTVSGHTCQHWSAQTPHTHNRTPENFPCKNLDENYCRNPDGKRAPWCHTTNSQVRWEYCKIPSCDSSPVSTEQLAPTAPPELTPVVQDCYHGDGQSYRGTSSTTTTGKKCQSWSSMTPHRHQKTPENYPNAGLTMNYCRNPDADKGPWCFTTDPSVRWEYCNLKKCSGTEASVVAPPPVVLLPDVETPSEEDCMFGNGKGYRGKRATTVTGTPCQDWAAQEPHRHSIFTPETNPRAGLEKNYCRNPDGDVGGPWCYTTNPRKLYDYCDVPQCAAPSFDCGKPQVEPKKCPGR
Sequence of Plasminogen (P00747 581-810 limits assumed): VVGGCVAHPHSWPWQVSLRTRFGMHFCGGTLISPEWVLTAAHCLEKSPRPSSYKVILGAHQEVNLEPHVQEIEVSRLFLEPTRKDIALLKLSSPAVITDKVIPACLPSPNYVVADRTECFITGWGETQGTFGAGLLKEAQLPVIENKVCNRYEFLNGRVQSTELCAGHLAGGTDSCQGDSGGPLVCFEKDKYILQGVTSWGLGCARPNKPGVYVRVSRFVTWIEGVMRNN

[12] = The half life period by intravenous administration in dog; type: ADME, organism-based, Canis lupus familiaris; details: in vivo
Summary of the method: (§6)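 Two fasted male beagle dogs (10-12 kg), crossover design. Oral 5 mg/kg as 1% methocel suspension, blood from jugular vein at 0-480 min; iv 1 mg/kg bolus in 20% PEG/saline, blood at 0-480 min. Plasma frozen at -20 °C and assayed by HPLC.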

Canis familiaris [13] = test: AUC (Area under curve) was determined after intravenous administration at a dose 1 mg/kg in dog; type: ADME, organism-based, Canis lupus familiaris, Plasma; parameters: dose 1 mg/kg, route intravenous; details: in vivo; summary of the method: as §6
[14] = The plasma clearance in dog.; type: ADME, organism-based, Canis lupus familiaris; details: read-out: CI; summary of the method: as §6
[15] = Bioavailability in dog; type: ADME, organism-based, Canis lupus familiaris; details: in vivo; summary of the method: as §6
Rattus norvegicus [16] = test: Concentration required to double the activated partial thromboplastin time (2X APTT) in FeCl3 induced thrombosis in rat carotid artery at 6 micro g/kg/min dose by intravenous administration.; type: functional; summary of the method: as §2
Canis familiaris [17] = test: AUC (Area under curve) was determined after peroral administration at a dose 5 mg/kg in dog; type: ADME, organism-based, Canis lupus familiaris, Plasma; parameters: dose 5 mg/kg, route oral; details: in vivo, po; summary of the method: as §6
[18] = as §4; type: physicochemical; summary of the method: as §5; remark: listed apart in the source
[19] = The half life period by peroral administration in dog; type: ADME, organism-based, Canis lupus familiaris; details: in vivo, po; summary of the method: as §6
[20] = Partition coefficient (logP); type: physicochemical; details: octanol/water; summary of the method: as §5
Serine protease 1 [21] = biological target: T1, Serine protease 1; test: Inhibitory activity against human trypsin
[22] = as §1; type: ADME; summary of the method: as §2

| Structure (SMILES) | No. of occlusions (Rattus norvegicus [1]) | clearance [2] | fraction unbound [3] | bioavailability [4] | half-life [5] | AUC (Rattus norvegicus [7]) | Ki (Prothrombin) | logD [10] | AUC (Rattus norvegicus [11]) | other results |
| --- | --- | --- | --- | --- | --- | --- | --- | --- | --- | --- |
| NC1CCC(CNC(=O)[C@@H]2CCCN2C(=O)[C@H](N)C(C2CCCCC2)C2CCCCC2)CC1 (some centres not stated) | 1 | 6 mL/min/kg | 0.06 | 2% | 0.2 h | 0.36 µM·h | 0.056 nM | 0.794 | 3.3 µM·h | Ki (Plasma kallikrein): 5000 nM; fraction unbound [6]: 0.02; Ki (Serine protease 1 [8]): 120 nM; Ki (Coagulation factor X): 95000 nM; Ki [9]: 137000 nM; Ki (Plasminogen): 165000 nM |
| NC1CCC(CNC(=O)[C@@H]2CCCN2C(=O)[C@@H](N)C(C2CCCCC2)C2CCCCC2)CC1 (some centres not stated) |  |  |  |  |  |  | 440 nM |  |  |  |
| CC(C)(C)OC(=O)N[C@@H](C(=O)N1CCC[C@H]1C(=O)NCC1CCC(N)CC1)C(C1CCCCC1)C1CCCCC1 (some centres not stated) | 4 | 17.9 mL/min/kg | < 0.01 | 41% | 4.15 h | 6.86 µM·h | 0.1 nM | > 3.09 | 3.34 µM·h | half-life [12]: 3.27 h; AUC (Canis familiaris [13]): 90 µM·h; clearance [14]: 6.06 mL/min/kg; bioavailability [15]: 90%; Concentration (Rattus norvegicus [16]): 2.7 µM; AUC (Canis familiaris [17]): 45.3 µM·h; logD [18]: > 3.09; half-life [19]: 7.13 h |
| NC1CCC(CNC(=O)[C@@H]2CCCN2C(=O)[C@H](N)C(c2ccccc2)c2ccccc2)CC1 (some centres not stated) |  |  |  |  |  |  |  |  |  | logP [20]: -0.539; Ki (Serine protease 1 [21]): 94 nM |
| CC1CNc2c(cccc2S(=O)(=O)N[C@@H](CCCNC(=N)N)C(=O)N2CCC(C)C[C@@H]2C(=O)O)C1 (single isomer, unassigned) [ARGATROBAN] |  |  |  |  |  |  |  |  |  | No. of occlusions [22]: 0 |
| CC(C)(C)OC(=O)N[C@H](C(=O)N1CCC[C@H]1C(=O)NCC1CCC(N)CC1)C(C1CCCCC1)C1CCCCC1 (some centres not stated) |  |  |  |  |  |  | 3000 nM |  |  |  |
